# Experimental data reported in ChEMBL document CHEMBL4819011, “Structure-based discovery of 1H-indole-2-carboxamide derivatives as potent ASK1 inhibitors for potential treatment of ulcerative colitis” (Eur J Med Chem, 2021).
# Activity calls are given as the source filed them. The rule behind the calls is not given here.
# How the values were obtained:
# Mus musculus [1] = assay: Anti-ulcerative colitis activity against DSS-induced ulcerative colitis ICR mouse model assessed as colon shortening at 25 mg/kg, po qd measured after 7 days (reference value: 26.7%); type: functional; details: time 7 day
# How it was run: (§1)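 Male ICR mice (18–22 g, 6–8 weeks) given 3% DSS (w/v) in drinking water for 7 days, water changed every two days. Dosed 25 mg/kg po once daily in CMC-Na aqueous vehicle during DSS exposure; vehicle-treated water and DSS groups served as controls, n = 6 per group. Body weight, stool consistency and rectal bleeding recorded daily. DAI is the mean of the weight-loss (0–4), stool (0–2) and blood (0–2) scores. Colon length measured at sacrifice. Mean ± SEM.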
# [2] = molecular target: T1, Mitogen-activated protein kinase kinase kinase 5 (Mus musculus) (UniProt O35099); assay: In vivo inhibition of ASK1 in DSS-induced ulcerative colitis ICR mouse model assessed as downregulation of phosphorylation of ASK1 in colon at 25 mg/kg, po qd measured after 7 days by western blot assay; type: functional, organism-based; details: time 7.0 day
# T1 sequence (whole entry): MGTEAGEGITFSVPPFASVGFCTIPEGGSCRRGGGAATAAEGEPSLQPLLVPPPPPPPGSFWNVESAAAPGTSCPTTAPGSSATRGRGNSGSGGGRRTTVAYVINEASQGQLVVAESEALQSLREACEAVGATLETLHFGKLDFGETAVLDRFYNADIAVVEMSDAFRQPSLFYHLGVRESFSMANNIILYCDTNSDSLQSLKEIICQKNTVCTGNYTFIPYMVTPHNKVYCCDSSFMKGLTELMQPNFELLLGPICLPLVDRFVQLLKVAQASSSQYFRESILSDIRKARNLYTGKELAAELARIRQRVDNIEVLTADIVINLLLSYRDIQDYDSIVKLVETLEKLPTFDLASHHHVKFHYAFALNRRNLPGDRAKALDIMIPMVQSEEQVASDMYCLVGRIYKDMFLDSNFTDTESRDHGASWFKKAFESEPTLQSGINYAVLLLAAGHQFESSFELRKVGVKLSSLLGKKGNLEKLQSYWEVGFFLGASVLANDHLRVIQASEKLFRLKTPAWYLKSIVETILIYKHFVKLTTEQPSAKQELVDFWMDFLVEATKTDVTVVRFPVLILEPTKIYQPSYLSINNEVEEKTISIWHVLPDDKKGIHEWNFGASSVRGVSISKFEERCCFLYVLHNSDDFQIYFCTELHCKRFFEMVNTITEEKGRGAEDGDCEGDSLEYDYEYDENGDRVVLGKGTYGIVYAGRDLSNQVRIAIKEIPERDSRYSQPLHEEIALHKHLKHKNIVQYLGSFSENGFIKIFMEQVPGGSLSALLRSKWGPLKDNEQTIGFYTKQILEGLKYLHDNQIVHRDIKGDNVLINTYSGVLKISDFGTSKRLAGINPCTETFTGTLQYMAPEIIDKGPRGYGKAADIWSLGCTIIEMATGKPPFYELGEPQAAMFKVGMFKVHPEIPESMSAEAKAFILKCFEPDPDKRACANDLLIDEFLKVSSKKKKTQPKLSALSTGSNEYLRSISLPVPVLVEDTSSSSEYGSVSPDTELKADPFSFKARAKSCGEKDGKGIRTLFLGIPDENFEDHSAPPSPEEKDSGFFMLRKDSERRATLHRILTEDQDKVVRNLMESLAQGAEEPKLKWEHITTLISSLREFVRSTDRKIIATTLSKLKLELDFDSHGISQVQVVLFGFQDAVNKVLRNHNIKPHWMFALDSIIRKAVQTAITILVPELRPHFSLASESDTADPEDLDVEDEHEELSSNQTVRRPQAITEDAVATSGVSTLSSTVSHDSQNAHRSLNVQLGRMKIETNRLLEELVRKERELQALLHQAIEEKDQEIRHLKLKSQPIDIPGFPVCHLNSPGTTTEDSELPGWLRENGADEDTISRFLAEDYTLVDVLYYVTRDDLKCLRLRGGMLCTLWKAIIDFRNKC
# How it was run: (§2)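 Colons from ICR mice given 7 days of DSS plus 25 mg/kg po qd. Tissue homogenised in ice-cold RIPA buffer and protein quantified by BCA. Proteins separated by SDS-PAGE, transferred to PVDF and blocked in 5% BSA. Probed overnight at 4 °C for total and phospho ASK1, MKK3/6, MKK4/7, p38 and JNK, with GAPDH as loading control. Detected with HRP anti-rabbit secondary and ECL. Phosphorylated protein normalised to its unphosphorylated form.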
# [3] = Oral bioavailability in Sprague-Dawley rat at 5 mg/kg measured for 24 hrs by LC-MS/MS analysis; type: ADME, organism-based; details: in vivo
# [4] = molecular target: T1, Mitogen-activated protein kinase kinase kinase 5 (Mus musculus); assay: In vivo inhibition of ASK1 in DSS-induced ulcerative colitis ICR mouse model assessed as downregulation of phosphorylation of JNK in colon at 25 mg/kg, po qd measured after 7 days by western blot assay; type: functional, organism-based; details: time 7.0 day; how it was run: as §2
# [5] = molecular target: T1, Mitogen-activated protein kinase kinase kinase 5 (Mus musculus); assay: In vivo inhibition of ASK1 in DSS-induced ulcerative colitis ICR mouse model assessed as downregulation of phosphorylation of MKK3/6 in colon at 25 mg/kg, po qd measured after 7 days by western blot assay; type: functional, organism-based; details: time 7.0 day; how it was run: as §2
# Mus musculus [6] = assay: Anti-ulcerative colitis activity against DSS-induced ulcerative colitis ICR mouse model assessed as disease activity index score at 25 mg/kg, po qd measured after 7 days (reference value: 2.83 units); type: functional; details: time 7 day; how it was run: as §1
# Mus musculus [7] = assay: Anti-ulcerative colitis activity against DSS-induced ulcerative colitis ICR mouse model assessed as decrease of infiltration of inflammatory cells in colon at 25 mg/kg, po qd measured after 7 days by H and E staining method; type: functional, organism-based; details: time 7.0 day
# How it was run: (§3)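 ICR mice given 3% DSS in drinking water for 7 days with 25 mg/kg po qd in CMC-Na vehicle. At sacrifice, colons fixed in 4% formaldehyde, paraffin-embedded, sectioned at 4 µm and stained with hematoxylin and eosin. Histopathology examined by light microscopy.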
# Mus musculus [8] = assay: Anti-ulcerative colitis activity against DSS-induced ulcerative colitis ICR mouse model assessed as decrease of colonic tissue damage at 25 mg/kg, po qd measured after 7 days by H and E staining method; type: functional, organism-based; details: time 7.0 day; how it was run: as §3
# Mus musculus [9] = assay: Anti-inflammatory activity against DSS-induced ulcerative colitis ICR mouse model assessed as decrease of IL-6 level in colon at 25 mg/kg, po qd measured after 7 days by ELISA; type: functional, organism-based; details: time 7.0 day
# How it was run: (§4)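 Colon tissue collected from ICR mice after 7 days of 3% DSS drinking water plus 25 mg/kg po qd dosing. Tissue homogenised and centrifuged; IL-1β, IL-6 and TNF-α in the supernatant measured with mouse ELISA kits.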
# Mus musculus [10] = assay: Anti-inflammatory activity against DSS-induced ulcerative colitis ICR mouse model assessed as decrease of IL-1 beta level in colon at 25 mg/kg, po qd measured after 7 days by ELISA; type: functional, organism-based; details: time 7.0 day; how it was run: as §4
# [11] = Volume of distribution at steady state in Sprague-Dawley rat at 1 mg/kg, iv measured for 24 hrs by LC-MS/MS analysis; type: ADME, organism-based; details: in vivo, read-out: Vdss
# How it was run: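 Male SD rats, fasted 24 h, n = 3. Single iv dose of 1 mg/kg given as a solution in 10% DMAC + 10% (30% Solutol HS 15 in water) + 80% saline. Venous blood (about 150 µL) collected into heparin tubes at 0.083, 0.25, 0.5, 1, 2, 4, 8 and 24 h. Plasma protein-precipitated with ACN containing dexamethasone IS, analysed by LC-MS/MS. Parameters calculated in DAS 2.1.1; mean ± SD.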
# Mus musculus [12] = assay: Anti-inflammatory activity against DSS-induced ulcerative colitis ICR mouse model assessed as decrease of TNF-alpha level in colon at 25 mg/kg, po qd measured after 7 days by ELISA; type: functional, organism-based; details: time 7.0 day; how it was run: as §4
# [13] = molecular target: T1, Mitogen-activated protein kinase kinase kinase 5 (Mus musculus); assay: In vivo inhibition of ASK1 in DSS-induced ulcerative colitis ICR mouse model assessed as downregulation of phosphorylation of MKK4/7 in colon at 25 mg/kg, po qd measured after 7 days by western blot assay; type: functional, organism-based; details: time 7.0 day; how it was run: as §2
# Mus musculus [14] = assay: Anti-ulcerative colitis activity against DSS-induced ulcerative colitis ICR mouse model assessed as recovery of body weight loss at 25 mg/kg, po qd measured after 7 days; type: functional, organism-based; details: time 7.0 day; how it was run: as §1
# [15] = molecular target: T1, Mitogen-activated protein kinase kinase kinase 5 (Mus musculus); assay: In vivo inhibition of ASK1 in DSS-induced ulcerative colitis ICR mouse model assessed as downregulation of phosphorylation of p38 in colon at 25 mg/kg, po qd measured after 7 days by western blot assay; type: functional, organism-based; details: time 7.0 day; how it was run: as §2
smiles,measurement,setting,value
Cc1cc(F)c(C(=O)Nc2cccc(-c3nncn3C(C)C)n2)cc1-n1cnc(C2CC2)c1 [SELONSERTIB],Activity,Mus musculus [1],23.4%
same,inhibition,[2],Active
same,bioavailability,[3],75%
same,inhibition,[4],Active
same,inhibition,[5],Active
same,DAI score decrease,Mus musculus [6],0.83
same,Activity,Mus musculus [7],Active
same,Activity,Mus musculus [8],Active
same,Activity,Mus musculus [9],Active
same,Activity,Mus musculus [10],Active
same,Vd,[11],0.55 L/kg
same,Activity,Mus musculus [12],Active
same,inhibition,[13],Active
same,Activity,Mus musculus [14],inactive
same,inhibition,[15],Active
